An excerpt weighted towards active compounds, which were near 2.6% of everything screened.
SENP8 block-1: inhibitors of human SENP8 protease. Q96LD8. recombinant SENP8, Nedd8 substrate fluorescence. inhibition, % at 20 µM. 360,000 tested, 0.64% active. AID 602440; in the data active = inhibition mostly above about 40%, no sharp cut-off; inactive = mostly below about 27%
Target sequence (Q96LD8 whole entry, looked up): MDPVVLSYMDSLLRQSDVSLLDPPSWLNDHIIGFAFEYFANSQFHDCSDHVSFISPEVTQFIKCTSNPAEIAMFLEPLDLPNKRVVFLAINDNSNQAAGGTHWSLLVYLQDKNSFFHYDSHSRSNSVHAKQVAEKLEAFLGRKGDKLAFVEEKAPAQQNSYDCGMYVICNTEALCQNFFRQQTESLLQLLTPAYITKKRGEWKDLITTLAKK
SENP8 block-2: blocks the human protease SENP8; purified SENP8, Z-RLRGG-aminoluciferin cleavage, luminescence; inhibition, % at 10 µM; 330,000 tested, 1.2% active; AID 2540; in the data active = inhibition above about 50%
SENP7 block: SENP7 protease inhibition | Q9BQF6 | recombinant SENP7, Z-RLRGG-aminoluciferin luminescence, 40 min | inhibition, % at 5 µM | 330,000 tested, 1.5% active;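 active = inhibition above about 50% at the single test dose, limit read from the data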;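 note: plate controls were DMSO with enzyme for no effect and no enzyme buffer wells for full effect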
Target sequence (Q9BQF6 706-1050 limits assumed): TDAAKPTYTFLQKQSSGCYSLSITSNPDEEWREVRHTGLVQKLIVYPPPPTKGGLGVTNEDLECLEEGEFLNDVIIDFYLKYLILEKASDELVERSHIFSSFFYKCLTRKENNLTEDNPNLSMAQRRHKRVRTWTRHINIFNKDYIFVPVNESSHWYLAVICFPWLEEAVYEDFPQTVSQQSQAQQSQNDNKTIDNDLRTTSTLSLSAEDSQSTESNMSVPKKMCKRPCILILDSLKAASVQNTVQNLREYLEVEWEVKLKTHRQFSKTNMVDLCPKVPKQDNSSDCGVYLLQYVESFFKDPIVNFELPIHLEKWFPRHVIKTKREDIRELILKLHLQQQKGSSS
SENP6 inh: blocks the human protease SENP6 | inhibition, % at 10 µM | Q9GZR1 | 330,000 tested, 1.8% active | Recombinant SENP6 catalytic domain, aminoluciferin luminescence;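 active = inhibition above about 50% at the single tested dose, limit read from the data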;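 note: plate controls were DMSO wells with enzyme for no effect and DMSO wells lacking enzyme for full effect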
Platelet DG rel: modulates dense granule release in human platelets; AID 1663; 300,000 tested, 0.22% active; inhibition, %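 (compounds screened at 7.5 µM in platelet-rich plasma)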; human platelet-rich plasma, SFLLRN dense granule ATP release, luminescence;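 active = mean replicate score, as percent of positive control, at or above 50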
SENP1 inh: inhibitors of human SENP1 SUMO protease catalytic domain; inhibition, % at 10 µM; recombinant SENP1 catalytic domain, CyPet-SUMO1-YPet FRET cleavage; AID 624204; 360,000 tested, 0.21% active; Q9P0U3;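 active = inhibition at least 30% at 10 µM, raw YFP signal under a set limit, fluorescence ratio 0.5 to 1.5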;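 note: 0% = enzyme with DMSO and 100% = no enzyme wells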
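System: Recombinant human SENP1 catalytic domain, His6-tagged | Incubation: Enzyme reaction for 50 min at room temperature, dark | Medium: Tris pH 8 with BME, BSA, NP40 and catalase | Also added: 25 nM SUMO1 FRET substrate | Compound: 10 µM single point, 0.5% DMSO | Measured by: FRET fluorescence in CFP and YFP emission channels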
SENP8 conf: confirmation of human SENP8 protease inhibitors. shares compounds with SENP7 block. Recombinant SENP8, Z-RLRGG-aminoluciferin luminescence, 60 min. inhibition, % at 12.5 µM. 6,200 tested, 40% active. AID 488912;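 active = mean inhibition across replicates above about 50%, limit read from the data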
SENP6 confirm: human SENP6 inhibition, confirmed. shares compounds with SENP7 block. recombinant SENP6, Z-RLRGG-aminoluciferin luminescence. inhibition, % at 12.5 µM. 6,200 tested, 58% active
SENP7 conf: human SENP7 inhibition, confirmed; recombinant SENP7, Z-RLRGG-aminoluciferin luminescence, 40 min; inhibition, % at 12.5 µM; shares compounds with SENP7 block; 6,200 tested, 69% active; AID 488917
Casp3 SENP sel: selectivity test for SENP inhibitors: human caspase-3 inhibition | shares compounds with SENP7 block | purified caspase-3, Z-DEVD-aminoluciferin luminescence, 60 min | inhibition, % at 12.5 µM | 6,200 tested, 60% active;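 active = mean inhibition above about 50%, limit read from the data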;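 note: plate controls were enzyme with DMSO for no effect and wells without caspase-3 for full effect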
SENP luc ctr: interferes with luciferase luminescence in SENP counter-screen | shares compounds with SENP7 block | inhibition, % at 12.5 µM | 6,200 tested, 39% active | Pre-incubated SENP8/Z-RLRGG-aminoluciferin, luciferase luminescence interference;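 active = mean inhibition above about 50% when retested at one dose, limit read from the data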;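 note: plate controls were DMSO wells with completed reaction for no effect and substrate without enzyme for full effect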
* = called active by the depositor; ? = inconclusive; . = no result shown.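 Rule for the calls, unless noted: active = mean inhibition above about 50% in the one-dose retest (limit read from the data); inactive = the rest.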

SMILES	SENP8 block-1	SENP8 block-2	SENP7 block	SENP6 inh	Platelet DG rel	SENP1 inh	SENP8 conf	SENP6 confirm	SENP7 conf	Casp3 SENP sel	SENP luc ctr
Nc1nc2ccccc2[nH]1	17	3	-1	-17	4	-5	.	.	.	.	.
CCCOC(=O)/C(=C\c1ccc([N+](=O)[O-])o1)NC(=O)c1ccccc1	35	-15	-11	-21	-2	1	.	.	.	.	.
Cc1ccc2nc(-c3ccccc3)cn2c1	-404	95*	99*	99*	73*	-1	99*	100*	103*	99*	98*
CCn1nnnc1NCc1ccc(OCc2c(F)cccc2Cl)c(OC)c1	17	-5	-9	11	-2	0	.	.	.	.	.
CCCc1nnc(SCC(=O)NC2CCCC2)n1CCOC	10	2	1	-9	-3	3	.	.	.	.	.
Cc1ccc(-c2cc3nc(C)cc(NCc4ccco4)n3n2)cc1	-329	74*	92*	81*	20	-30	46	38	61*	63*	38
COc1ccc(C(=O)CC(=O)c2ccccc2O)cc1	-25	44	45	51*	0	2	48	47	83*	50	54*
COc1ccc([C@H]2CC(=O)C=C(c3c(OC)cccc3OC)C2)cc1	5	-4	-3	6	.	1	.	.	.	.	.
Oc1ccc(/C=N/Nc2cccc3cccnc23)c(O)c1	-22	82*	77*	89*	8	-38	73*	89*	99*	65*	20
CCCCSc1ncc(C(=O)OCC)c(N)n1	12	-4	22	24	0	0	.	.	.	.	.
c1ccc(-c2ccccc2-c2nc(-c3ccncc3)no2)cc1	17	5	8	-11	1	1	.	.	.	.	.
COc1cc(CN(CC2CCCO2)C(=O)c2ccco2)cc(OC)c1OC (centres undefined)	3	-3	-4	1	-2	1	.	.	.	.	.
Cc1onc(-c2ccccc2Cl)c1C(=O)Nc1nc2ccc(S(C)(=O)=O)cc2s1	-339	-1	-12	-8	6	-4	.	.	.	.	.
O=c1cc(-c2ccccc2)oc2ccc(Br)cc12	15	45	73*	42	.	0	8	9	14	22	6
O=C(Nc1cccc(C(=O)N2CCOCC2)c1)c1ncn[nH]1	7	2	85*	-4	-1	0	11	8	13	8	6
O=C(O)c1ccc(-c2noc(-c3cccc(F)c3)n2)cc1	8	95*	96*	97*	40	-1	98*	99*	101*	97*	95*
CCCCC1CCC(c2nc(-c3ccccn3)no2)CC1 (centres undefined)	17	54*	41	72*	-1	3	11	28	1	25	26
Cc1ccc(NC2=Nc3ccccc3CC2)cc1	12	43	37	52*	-22	-1	64*	61*	88*	84*	42
CC(C)C[C@H]1CN(CCCC[C@@H]2CNC(=O)C(=O)N2CC2CCCCC2)C(=O)C(=O)N1CCc1ccc(O)cc1	8	.	.	.	.	0	.	.	.	.	.
C[C@H]1CN([C@@H](C)CO)C(=O)CCCn2cc(nn2)CO[C@@H]1CN(C)C(=O)Oc1ccccc1	7	.	.	.	.	0	.	.	.	.	.
COC(=O)[C@@H](N)Cc1ccc(O)cc1	.	-10	-15	-14	-4	.	.	.	.	.	.
CCN(CC)c1ccc(N=Nc2nn(C)c(C)c2[N+](=O)[O-])cc1	38	54*	63*	78*	12	4	-17	-7	19	10	-2
COc1cccc(CNC(=O)CCC2CCCN(C(=O)c3cc4ccccc4o3)C2)c1 (centres undefined)	7	54*	52*	21	8	2	0	62*	89*	76*	59*
Cc1ccc2nc(-c3ccc(NC(=O)CSCC(=O)O)cc3)sc2c1	-413	65*	32	82*	1	-5	-6	66*	88*	55*	68*
COc1ccc(OCCN2C(=O)c3ccccc3C2=O)cc1	10	6	13	25	-1	2	.	.	.	.	.
SMILES	SENP8 block-1	SENP8 block-2	SENP7 block	SENP6 inh	Platelet DG rel	SENP1 inh	SENP8 conf	SENP6 confirm	SENP7 conf	Casp3 SENP sel	SENP luc ctr
O=C(Nc1ccon1)c1ccc(Cl)s1	9	0	0	-2	1	0	.	.	.	.	.
Cc1cc(C(=O)Nc2ccc3ccccc3c2)c(C)o1	-20	73*	69*	84*	-1	-1	84*	84*	96*	66*	68*
Cc1cnc(NC(=O)c2ccc3c(c2)OCCO3)s1	-411	84*	92*	91*	.	0	47	84*	97*	79*	0
O=C(Nc1ccc(C(=O)O)cc1)Nc1cccc2ccccc12	-74	17	34	58*	-4	2	38	34	65*	62*	34
CC1CCN(C(=O)C2CCN(S(=O)(=O)c3cc(Cl)ccc3Cl)CC2)CC1	14	-3	-4	-8	-2	1	.	.	.	.	.
O=C(CSc1nc2ccccc2[nH]1)Nc1ccccc1F	4	2	-2	5	15	1	.	.	.	.	.
Cc1ccc(-c2nc3sc4c(c3c(=O)n2N)CCCC4)cc1	-30	36	54*	72*	-9	1	9	66*	88*	41	17
CCOC(=O)Nc1ccc2c(c1)N(C(=O)CN(CC)CC)c1ccccc1CC2	3	-3	-8	3	0	3	.	.	.	.	.
C(=C\c1nc2ccccc2[nH]1)/c1ccccc1	-261	97*	100*	94*	?	-1	98*	99*	103*	98*	92*
Cc1cc(Cl)ccc1OCC(=O)OCC(=O)Nc1ccc(Cl)cn1	16	.	.	.	.	3	.	.	.	.	.
COc1ccc(/C=N/Nc2cc(N3CCCC3)nc(N3CCCC3)n2)cc1	-15	14	38	52*	0	-8	16	51*	34	4	3
Cc1ccc(-c2cc(-c3cccc(F)c3)n[nH]2)c(O)c1	26	41	44	78*	8	3	75*	72*	87*	13	19

Source: PubChem (several laboratories)
